Results of several laboratories.
Compare with care: the assays were run in different laboratories.
MTOR: Serine/threonine-protein kinase mTOR (MTOR, Homo sapiens, UniProt P42345)
SMARCA2 bromodomain: SWI/SNF-related matrix-associated actin-dependent regulator of chromatin subfamily A member 2, bromodomain (SMARCA2, Homo sapiens, UniProt P51531)
HSP90B1: Endoplasmin (HSP90B1, Canis lupus familiaris, UniProt P41148)

Compound | target | test | setting | Kd
CC(=O)N[C@H]1[C@H](O[C@H]2[C@H](O)[C@@H](NC(C)=O)C(O)O[C@@H]2CO)O[C@H](CO)[C@@H](O[C@@H]2O[C@H](CO)[C@@H](O)[C@H](O)[C@H]2NC(C)=O)[C@@H]1O (some centres unmarked) | Chitotriosidase-1 (Homo sapiens, UniProt Q13231) | binding | – | 3100 µM
CCN(CC)CCCC(C)Nc1c2ccc(Cl)cc2nc2ccc(OC)cc12 (centres unmarked) | Lysozyme C (LYZ, Gallus gallus, UniProt P00698) | binding, fluorescence | – | 4.7 µM
NCCS(=O)(=O)O | Cyclin-dependent kinase 6 (CDK6, Homo sapiens, UniProt Q00534) | binding | – | 0.143 µM
Cc1nc(NC(=O)N2CCC[C@H]2C(N)=O)sc1-c1ccnc(C(C)(C)C(F)(F)F)c1 | MTOR | binding, competition with immobilised ligand | – | 0.645 µM
COCCOCCc1c(C)c2cc(OC)c(O)c(C=O)c2oc1=O | Serine/threonine-protein kinase/endoribonuclease IRE1 (Mus musculus, UniProt Q9EQY0, N772Y) | binding | – | 0.84 µM
Cc1ncsc1-c1ccc(CNC(=O)[C@@H]2C[C@@H](O)CN2C(=O)[C@@H](NC(=O)C2(F)CC2)C(C)(C)C)c(OCCOc2ccc(CN3CCN(c4cc(-c5ccccc5O)nnc4N)CC3)cc2)c1 | SMARCA2 bromodomain | binding, SPR | – | 1.8 µM
C=CC(=O)N1CCC(C(=O)N(C)CC(=O)N2CCN(c3nc(-c4cnc(N)nc4C(F)F)nc(N4CCOCC4)n3)CC2)CC1 | MTOR | binding, competition with immobilised ligand | – | 0.026 µM
NC(=O)c1ccc(-c2nc(-c3ccc4c(c3)OCO4)c(-c3ccccn3)[nH]2)cc1 | Epidermal growth factor receptor (EGFR, Homo sapiens, UniProt P00533) | binding | – | > 10 µM
CC1(C)[C@@H]2CC[C@@]1(C)C(=O)C2 | Camphor 5-monooxygenase (camC, Pseudomonas putida, UniProt P00183) | binding, ITC | – | 1.2 µM
Cc1ncsc1-c1ccc(CNC(=O)[C@@H]2C[C@H](O)CN2C(=O)[C@@H](NC(=O)C2(F)CC2)C(C)(C)C)c(OCCc2ccc(CN3CCN(c4cc(-c5ccccc5O)nnc4N)CC3)cc2)c1 | SMARCA2 bromodomain | binding, SPR | – | 1.2 µM
COC(=O)c1c(O)cc(O)c(Cl)c1CCC(=O)Nc1ccccn1 | HSP90B1 | ligand displacement, FP | – | 0.82 µM
c1cncc(-c2cccc(Nc3nccc(NC4CCCCC4)n3)c2)c1 | Non-receptor tyrosine-protein kinase TYK2, JH1 (TYK2, Homo sapiens, UniProt P29597) | binding, competition with immobilised ligand | – | 0.35 µM
COC(=O)c1c(O)cc(O)c(Cl)c1CCC(=O)Nc1ccccc1 | HSP90B1 | ligand displacement, FP | – | 20.5 µM
O=P(O)(O)O[C@H]1[C@H](O)[C@@H](OP(=O)(O)O)[C@H](OP(=O)(O)O)[C@@H](OP(=O)(O)O)[C@H]1O | PREX1 (Homo sapiens, UniProt Q8TCU6) | binding, ITC | – | 0.44 µM
COC(=O)c1c(O)cc(O)c(Cl)c1CCC(=O)Nc1nccs1 | HSP90B1 | ligand displacement, FP | – | 1.08 µM
CCC(=O)N1CCC(C(=O)N(C)CC(=O)N2CCN(c3nc(-c4cnc(N)nc4C(F)F)nc(N4CCOCC4)n3)CC2)CC1 | MTOR | binding, competition with immobilised ligand | – | 0.054 µM
Cc1cc2nc3c(=O)[nH]c(=O)nc-3n(C[C@H](O)[C@H](O)[C@H](O)COP(=O)(O)OP(=O)(O)OC[C@H]3O[C@@H](n4cnc5c(N)ncnc54)[C@H](O)[C@@H]3O)c2cc1C | DAZ-associated protein 1 (Homo sapiens, UniProt Q96EP5) | binding | lysate | 0.007 µM
